The test system of data set [1] is Enterovirus A71. In words: Inhibition concentration against EV-71. It counts as functional, organism-based.
A short description of data set [2]: (§1) Cytotoxicity against human rhabdomyosarcoma (RD) cells. It counts as functional.
A short description of data set [3]: as §1. It counts as functional. The gist of the method: (§2)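 Test compound at various concentrations added to D551 (human normal skin fibroblast), WI38 (human normal lung fibroblast) or RD cells; incubated 96 h at 37 °C; cells harvested and viable cells counted by trypan blue staining. Triplicate, at least twice.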
This is another data set of the same source.

The nature of data set [4]: Cytotoxicity against human normal skin fibroblast (D551) cells. It counts as cell-based. Summed up: as §2
The nature of data set [5]: Cytotoxicity against human normal skin fibroblast (W138) cells. It counts as cell-based. The gist of the method:
as §2

The nature of data set [6]: Selectivity index (D551/EV71) of the compound. It counts as functional.
Data set [7] is described as follows: Selectivity index (RD/EV71) of the compound. It counts as functional.
Data set [8] is described as follows: Selectivity index (W138/EV71) of the compound. It counts as functional.
Setting [9] is: D551 normal skin fibroblast cells.
The mark [10] stands for this setting: W138 normal skin fibroblast cells.

“And” between values parts separate entries of the source, which are not always exact repeats. Equal values may be shown once.

`O=C1N(CCCCCOc2ccc(Br)cc2)CCN1c1ccccc1` returned an IC50 in data set [1] (Enterovirus A) of 10.7 µM. In addition, the CC50 in data set [2] (Homo sapiens, RD) was above 25 µM.

In the case of `O=C1N(CCCCCCOc2ccc(Cl)cc2)CCN1c1ccncn1`, the IC50 in data set [1] (Enterovirus A) is above 25 µM. The same compound registered a CC50 in data set [2] (Homo sapiens, RD) above 25 µM.

For the compound `O=C1N(CCCCCCOc2ccc(Br)cc2)CCN1c1ccccc1`, the IC50 in data set [1] (Enterovirus A) is 10.6 µM. For the same compound, the CC50 in data set [2] (Homo sapiens, RD) is above 25 µM.

As for `N#Cc1ccc(OCCCCCCN2CCN(c3ccncc3)C2=O)cc1`, the IC50 in data set [1] (Enterovirus A) is above 0.39 µM. The compound also showed a CC50 in data set [2] (Homo sapiens, RD) of 0.39 µM.

Regarding `O=C1N(CCCCCCOc2ccc(Cl)cc2)CCN1c1ccncc1`, the IC50 in data set [1] (Enterovirus A) was 1.5 µM. The compound further gave a CC50 in data set [2] (Homo sapiens, RD) above 25 µM.

`O=C1N(CCCCCOc2ccc(Cl)cc2)CCN1c1ccncc1` gave an IC50 in data set [1] (Enterovirus A) of 1.35 µM. Moreover, the CC50 in data set [3] is above 25 µM.

In turn, `O=C1N(CCCCCOc2ccc(Cl)cc2)CCN1c1cccnc1` registered an IC50 in data set [1] (Enterovirus A) of 4.65 µM. Besides, the CC50 in data set [2] (Homo sapiens, RD) is above 25 µM.

In data set [1] (Enterovirus A), `O=C1N(CCCCCCOc2ccc(Br)cc2)CCN1c1ccncn1` yielded an IC50 above 25 µM. This compound also yielded a 50% cytotoxic concentration (CC50) in data set [2] (Homo sapiens, RD) above 25 µM.

As for `O=C1N(CCCCCCOc2ccc(C(F)(F)F)cc2)CCN1c1ccnc(Cl)c1`, the IC50 in data set [1] (Enterovirus A) is above 25 µM. Further, the CC50 in data set [2] (Homo sapiens, RD) is above 25 µM.

`Cc1ccc(OCCCCCCN2CCN(c3cccnc3)C2=O)cc1` gave a 50% inhibitory concentration (IC50) in data set [1] (Enterovirus A) above 25 µM. This compound also registered a CC50 in data set [2] (Homo sapiens, RD) above 25 µM.

In data set [1] (Enterovirus A), `CSc1ccc(OCCCCCCN2CCN(c3ccncc3)C2=O)cc1` came in with a concentration for half-maximal inhibition (IC50) of 4.96 µM. The same compound came in with a CC50 in data set [3] above 25 µM.

Consider `O=C1N(CCCCCCOc2ccc(C(F)(F)F)cc2)CCN1c1cccnc1`, for which, in data set [1] (Enterovirus A), the IC50 was 2.1 µM. The compound further had a CC50 in data set [2] (Homo sapiens, RD) above 25 µM.

Regarding `O=C1N(CCCCCOc2ccc(-c3ccc([N+](=O)[O-])cc3)cc2)CCN1c1ccncc1` [listing 1 of 3 here], the results for the CC50 in data set [4] and in data set [5] were 66 µM and 70 µM, respectively. For the same compound, the IC50 in data set [1] was 0.33 µM.

Turning to `O=C1N(CCCCCCCOc2ccc(C(F)(F)F)cc2)CCN1c1ccncc1`, in data set [1] (Enterovirus A), the IC50 amounted to 0.61 µM. The compound further had a CC50 in data set [2] (Homo sapiens, RD) of 6.25 µM.

On to `O=C1N(CCCCCCOc2ccc(Cl)cc2)CCN1c1ccccc1`, for which the IC50 in data set [1] (Enterovirus A) was found to be 10.8 µM. In data set [2] (Homo sapiens, RD), this compound had a CC50 above 25 µM.

As for `O=C1N(CCCCCCOc2ccc(C(F)(F)F)cc2)CCN1c1ccncn1`, the IC50 in data set [1] (Enterovirus A) was above 25 µM. The compound further gave a CC50 in data set [2] (Homo sapiens, RD) above 25 µM.

With `O=C1N(CCCCCCOc2cccc(Br)c2)CCN1c1ccncc1`, the half-maximal inhibitory concentration (IC50) in data set [1] (Enterovirus A) was above 25 µM. The CC50 in data set [2] (Homo sapiens, RD) is above 25 µM.

The compound `O=C1N(CCCCCOc2ccc(Br)cc2)CCN1c1ccnc(Cl)c1` registered an IC50 in data set [1] (Enterovirus A) above 25 µM. In data set [2] (Homo sapiens, RD), this compound returned a CC50 above 25 µM.

`N#Cc1ccc(-c2ccc(OCCCCCN3CCN(c4ccncc4)C3=O)cc2)cc1` gave an IC50 in data set [1] (Enterovirus A) of 2.66 µM. The CC50 in data set [2] (Homo sapiens, RD) was above 25 µM.

Regarding `O=C1N(CCCCCOc2ccc(-c3ccc([N+](=O)[O-])cc3)cc2)CCN1c1ccncc1` [listing 2 of 3 here], the CC50 is above 100 µM in data set [4] (setting [9]); above 25 µM in data set [2] (Homo sapiens, RD); above 100 µM in data set [5] (setting [10]). This compound also gave a 50% inhibitory concentration (IC50) in data set [1] (Enterovirus A) of 0.59 µM.

Take `O=C1N(CCCCCCOc2ccc(F)cc2)CCN1c1ccncc1`: in data set [1] (Enterovirus A), the IC50 is 3.01 µM. Moreover, the CC50 in data set [3] was above 25 µM.

For the compound `O=C1N(CCCCCCOc2cccc3cccnc23)CCN1c1ccncc1`, the IC50 in data set [1] (Enterovirus A) was above 25 µM. Besides, in data set [2] (Homo sapiens, RD), the CC50 is above 25 µM.

Take `O=C1N(CCCCCOc2ccc(-c3ccc(Cl)cc3)cc2)CCN1c1ccncc1` [listing 1 of 2 here]: the CC50 in data set [4] amounted to 13 µM; in data set [2] it was 12.5 µM; in data set [5], 48 µM.

In the case of `O=C1N(CCCCCOc2ccc(-c3ccc(Cl)cc3)cc2)CCN1c1ccncc1` [listing 2 of 2 here], the CC50 stood at 6 µM in data set [4]; 6.25 µM in data set [2] (Homo sapiens, RD); 32 µM in data set [5] (setting [10]). In addition, inhibition in data set [1] (Enterovirus A) was half-maximal at 0.06 µM (IC50).

Take `O=C1N(CCCCCCCOc2ccc(Br)cc2)CCN1c1ccncn1`: the half-maximal inhibitory concentration (IC50) in data set [1] (Enterovirus A) was above 25 µM. Moreover, in data set [2] (Homo sapiens, RD), the CC50 is above 25 µM.

Regarding `O=C1N(CCCCCCOc2ccc(Br)cc2)CCN1c1cccnc1`, the IC50 in data set [1] (Enterovirus A) stood at 2.07 µM. This compound yielded a half-maximal cytotoxic concentration (CC50) in data set [2] (Homo sapiens, RD) above 25 µM.

`O=C1N(CCCCCOc2ccc(-c3cccs3)cc2)CCN1c1ccncc1` registered an IC50 in data set [1] (Enterovirus A) of 0.58 µM. The CC50 in data set [3] is above 25 µM.

The compound `O=C1N(CCCCCCOc2ccc(Br)cc2)CCN1c1ccnc(Cl)c1` yielded an IC50 in data set [1] (Enterovirus A) above 25 µM. Also, the CC50 in data set [2] (Homo sapiens, RD) is above 25 µM.

`O=C1N(CCCCCOc2ccc(C(F)(F)F)cc2)CCN1c1ccncn1` returned an IC50 in data set [1] (Enterovirus A) above 25 µM. Further, the CC50 in data set [2] (Homo sapiens, RD) was above 25 µM.

On to `O=C1N(CCCCCCOc2ccc(Cl)cc2)CCN1c1cccnc1`, for which the IC50 in data set [1] (Enterovirus A) was 2.52 µM. The compound further yielded a CC50 in data set [2] (Homo sapiens, RD) above 25 µM.

As to `COc1ccc(OCCCCCCN2CCN(c3ccncc3)C2=O)c(Cl)c1`, in data set [1] (Enterovirus A), the IC50 was above 25 µM. In addition, the CC50 in data set [2] (Homo sapiens, RD) was above 25 µM.

In the case of `O=C1N(CCCCCOc2ccc(-c3ccc([N+](=O)[O-])cc3)cc2)CCN1c1ccncc1` [listing 3 of 3 here], the Selectivity index in data set [6] was > 169 and 200; in data set [7], above 76; in data set [8], > 169 and 212.

Consider `O=C1N(CCCCCOc2ccc(-c3ccc(Br)cc3)cc2)CCN1c1ccncc1`, for which the CC50 in data set [4] (setting [9]) is above 100 µM; in data set [2] (Homo sapiens, RD) it was above 25 µM; in data set [5] (setting [10]), above 100 µM. For the same compound, the midpoint of inhibition in data set [1] (Enterovirus A), the IC50, lay at 0.14 µM. The Selectivity index was above 714 in data set [6], above 179 in data set [7] and above 714 in data set [8].

As to `O=C1N(CCCCCOc2ccc(C(F)(F)F)cc2)CCN1c1ccncc1`, the IC50 in data set [1] (Enterovirus A) came out at 1.35 µM. In data set [2] (Homo sapiens, RD), this compound returned a CC50 of 12.5 µM.

The compound `O=C1N(CCCCCCCOc2ccc(Cl)cc2)CCN1c1ccncc1` had an IC50 in data set [1] (Enterovirus A) of 0.66 µM. The compound further showed a CC50 in data set [2] (Homo sapiens, RD) above 25 µM.

In data set [1] (Enterovirus A), `O=C1N(CCCCCCOc2ccc(-c3ccoc3)cc2)CCN1c1ccncc1` yielded an IC50 of 0.58 µM. This compound returned a CC50 in data set [2] (Homo sapiens, RD) above 25 µM.

`O=C1N(CCCCCCOc2c(Cl)cccc2Cl)CCN1c1ccncc1` gave a half-inhibitory concentration (IC50) in data set [1] (Enterovirus A) above 25 µM. Further, the CC50 in data set [2] (Homo sapiens, RD) was above 25 µM.

In the case of `O=C1N(CCCCCCOc2cccc3ccccc23)CCN1c1ccncc1`, in data set [1] (Enterovirus A), the IC50 was above 6.25 µM. Moreover, half-maximal cytotoxicity in data set [2] (Homo sapiens, RD) (CC50) was put at 6.25 µM.

In data set [1] (Enterovirus A), `O=C1N(CCCCCCOc2ccc(C(F)(F)F)cc2)CCN1c1ccccc1` had an IC50 of 12 µM. The CC50 in data set [2] (Homo sapiens, RD) is above 25 µM.

`CSc1ccc(OCCCCCCN2CCN(c3ccnc(Cl)c3)C2=O)cc1` returned a half-inhibitory concentration (IC50) in data set [1] (Enterovirus A) above 25 µM. For the same compound, in data set [2] (Homo sapiens, RD), the CC50 is above 25 µM.

For the compound `COc1ccc(-c2ccc(OCCCCCN3CCN(c4ccncc4)C3=O)cc2)cc1`, the CC50 in data set [4] (setting [9]) is above 100 µM; in data set [2] (Homo sapiens, RD), above 25 µM; in data set [5] (setting [10]) it was above 100 µM. For the same compound, in data set [1] (Enterovirus A), 0.34 µM corresponded to half-maximal inhibition (IC50). Moreover, the Selectivity index in data set [6] was above 294; in data set [7], above 74; in data set [8], above 294.

Compound `Cc1ccc(OCCCCCCN2CCN(c3ccncc3)C2=O)cc1` had a half-inhibitory concentration (IC50) in data set [1] (Enterovirus A) of 6.36 µM. The compound also showed a CC50 in data set [2] (Homo sapiens, RD) above 25 µM.

As for `O=C1N(CCCCCCCOc2ccc(Cl)cc2)CCN1c1cccnc1`, in data set [1] (Enterovirus A), the concentration for half-maximal inhibition (IC50) was determined as 1.43 µM. The CC50 in data set [2] (Homo sapiens, RD) is above 25 µM.

`O=C1N(CCCCCCCOc2ccc(Br)cc2)CCN1c1ccncc1`: in data set [1] (Enterovirus A), half-maximal inhibition (IC50) required 0.56 µM. In data set [2] (Homo sapiens, RD), this compound had a CC50 above 25 µM.

For `CC(C)(C)c1ccc(OCCCCCCN2CCN(c3cccnc3)C2=O)cc1`, in data set [1] (Enterovirus A), the IC50 was above 25 µM. The same compound gave a CC50 in data set [2] (Homo sapiens, RD) above 25 µM.

Consider `O=C1N(CCCCCCOc2ccc(F)cc2)CCN1c1cccnc1`, for which, in data set [1] (Enterovirus A), half-maximal inhibition (IC50) was put at 9.33 µM. In addition, the CC50 in data set [2] (Homo sapiens, RD) is above 25 µM.

Consider `COc1ccc(OCCCCCCN2CCN(c3ccncc3)C2=O)cc1`, for which the IC50 in data set [1] (Enterovirus A) was found to be 5.43 µM. Moreover, the CC50 in data set [3] is above 25 µM.

`CN(C)c1cccc(OCCCCCCN2CCN(c3ccncc3)C2=O)c1` returned a half-inhibitory concentration (IC50) in data set [1] (Enterovirus A) above 25 µM. Also, the CC50 in data set [2] (Homo sapiens, RD) was above 25 µM.

The IC50 is the concentration that inhibits the measured activity by half. A high value points to lower potency. What is called CC50 is the concentration giving 50% cytotoxicity.

Source of the values: ChEMBL document CHEMBL1135916, “Design, synthesis, and structure-activity relationship of pyridyl imidazolidinones: a novel class of potent and selective human enterovirus 71 inhibitors” (J Med Chem, 2002).
